Source: PubChem BioAssay (several laboratories)
Rows were chosen to be rich in hits. Some 5.7% of all compounds tested hit in one or more screens of this group.
Beta apoptosis: beta cell apoptosis inhibition; INS-1E cytokine-induced death, ATP luminescence, 48 h; percent of positive-control rescue, neutral wells zero; protection from apoptosis, % (test concentration not listed); 300,000 compounds, 0.8% hits; AID 435005;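 active = Every replicate reaches about 75%, or at least half do and their mean reaches it too, limit read from the data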;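 also: 0% = cytokine-treated negative control wells and 100% = positive control rescue; higher means more ATP so stronger rescue from cytokine killing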
Mdm2 MdmX PPI: inhibitors of human Mdm2/MdmX interaction | O15151+Q00987 | SaOS-2 split-luciferase Mdm2/MdmX complementation, luminescence | inhibition, % at 8 µM | 330,000 compounds, 3% hits | AID 485346;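 active = inhibition of at least 50% at 8 µM in the primary screen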
CSC inhib: blocks cancer stem cells; cancer stem cell-like cells viability, luminescence; inhibition, % at 7.5 µM; 300,000 compounds, 1.1% hits; in the data active = inhibition above about 75%; tested in HMLE shEcad cells
T cruzi repl: blocks replication of Trypanosoma cruzi. 300,000 compounds, 1.4% hits. inhibition, % (no concentration beside the values). T. cruzi beta-gal in NIH3T3, luminescence, 90 h. AID 1885;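 active = mean inhibition across valid replicates above about 55%, limit read from the data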;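 also: signal also drops with host cell toxicity which is not excluded here; 0% = plate median of DMSO wells and 100% = zero luminescence signal; higher percent means less beta-gal luminescence so fewer parasites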
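System: mouse NIH/3T3 fibroblasts infected with β-gal-expressing T. cruzi Tulahuen C4 / Input: NIH/3T3 cells, 5,000 per well / Buffer or medium: Low-serum DMEM with 2% FBS / Probe or stimulus: 5000 reporter trypomastigotes per well / Schedule: ≥90 h infection period, 3 h prior cell attachment / Measured by: GalScreen luminescence, 60 min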
SKKanGAS inh: SKKanGAS growth inhibition; S. pyogenes SKKanGAS, kanamycin growth, BacTiter-Glo, 6 h; inhibition, % at 7.5 µM; 300,000 compounds, 1.3% hits; AID 1662;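 active = mean replicate score, as percent of positive control median, at least 50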;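 also: strain carries kanamycin resistance gene driven by streptokinase promoter and grows in 40 µg/ml kanamycin; loss of luminescence reflects streptokinase promoter inhibition or plain growth inhibition; 0% = median of DMSO wells and 100% = positive control at its reference dose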
Calb FLC: C. albicans growth modulation with fluconazole; C. albicans CaCi-2 (fluconazole-resistant clinical isolate) + fluconazole, Alamar Blue growth, 48 h; growth inhibition, % (no concentration beside the values); 300,000 compounds, 0.57% hits;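 active = growth inhibition above about 58% in most replicates, limit read from the data, passing the limit was not always enough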;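 also: all wells also contain fluconazole at 8 µg/ml as a sub-toxic cotreatment; 0% = median of DMSO wells and 100% = median of geldanamycin control wells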
An asterisk follows results filed as active; u = inconclusive; x = no result shown.

SMILES	Beta apoptosis	Mdm2 MdmX PPI	CSC inhib	T cruzi repl	SKKanGAS inh	Calb FLC
Cc1onc(-c2ccccc2)c1C(=O)NC(=S)NNC(=O)c1ccc(O)cc1	23	0	19	-3	106*	4
O=C(C1CCCN(S(=O)(=O)c2ccc(F)cc2)C1)N1CCCCCC1 (configuration not stated)	-1	1	-27	-11	19	0
Cc1ccc(NC(=O)c2cccc3ccccc23)cc1	3	-17	23	-32	12	-22
CCCOc1ccc(CSCCNC(=S)Nc2ccccc2)cc1	9	7	77*	24	2	-47
CCOc1cc(S(=O)(=O)Nc2ccc(CC)cc2)ccc1Cl	55	-7	123*	22	2	3
COc1ccc(-c2nn(-c3ccccc3)cc2/C=C2/SC(=S)N(CCC(=O)O)C2=O)cc1	-4	25	28	14	83*	2
CCN1C(=O)[C@@H]2Cc3c([nH]c4ccccc34)C(c3cc(OC)c(OC)c(OC)c3)N2C1=S (some centres not stated)	8	28	54	18	23	-7
Cc1ccc(CNc2cnn(C34CC5CC(CC(C5)C3)C4)c(=O)c2Cl)cc1	5	30	78*	37	1	3
Fc1ccc(N2CCN(Cc3c[nH]c4ccccc34)CC2)cc1	91*	9	-3	73*	-6	-17
Cc1ccc(-c2nc3sc(C#N)c(N)n3c(=O)c2C#N)cc1	3	9	10	4	12	111*
CC(=O)Nc1ccc(S(=O)(=O)NNC(=O)c2cccc([N+](=O)[O-])c2)cc1	-8	5	-7	6	0	-5
CCOC(=O)c1sc(NC(=O)c2cccs2)cc1C	14	-126	-8	20	1	-12
COc1cccc(-c2nc(-c3ccc(Br)o3)no2)c1	1	-18	7	0	13	-21
COc1ccccc1CC(=O)N1CCC(n2nccc2NC(=O)C2CCOC2)CC1 (configuration not stated)	-1	1	0	-2	5	1
O=C(CN1CCN(c2ccccc2O)CC1)Nc1ccccc1C(=O)NCCc1ccccc1	12	5	4	x	x	x
COc1cc(-c2nc3ccc(C)cn3c2NCc2ccccc2)ccc1-c1cccc(Cl)c1	102*	42	69	x	x	x
C=C1CCC2C(C)(C)[C@@H](O)CC[C@@]2(C)[C@@H]1COc1ccc2ccc(=O)oc2c1 (some centres not stated)	-1	8	16	41	52*	7
COCc1ccc(C(=O)N2CCCC(Nc3ccc(F)c(F)c3)C2)s1 (configuration not stated)	-10	8	1	22	21	-3
Clc1cccc(C[n+]2cc(-c3ccccc3)n3c2CCC3)c1	-3	30	7	64*	6	-2
Cc1cccc(C(=O)Nc2ccc(C(=O)/C=C/c3cccnc3)cc2)c1	101*	x	52	35	4	10
Cc1ccccc1N1CCN(c2ncnc3scc(-c4cccs4)c23)CC1	2	-8	23	17	34	18
Cc1ccc(NC(=O)c2cc(C)n(-c3cccc(C)c3)c2C)cc1	5	-18	-11	4	-2	6
CCOC(=O)c1c(CSc2ccccc2)n(C)c2cc(Br)c(OCC(O)CNC(CO)(CO)CO)cc12 (configuration not stated)	-1	x	100*	27	3	-8
O=C(COC(=O)c1ccc[nH]c1=O)Nc1ccc(N2CCCCC2)cc1	-7	-40	0	x	x	x
Cc1nc(C)c(C(=O)OC(C)C(=O)Nc2ccc(F)cc2)s1 (configuration not stated)	x	-2	x	x	x	x
SMILES	Beta apoptosis	Mdm2 MdmX PPI	CSC inhib	T cruzi repl	SKKanGAS inh	Calb FLC
Cc1ccc(S(=O)(=O)N(C)CC(=O)NNC(=O)CCC(=O)c2ccc(F)cc2)cc1	-7	-4	-14	x	x	x
CC(=O)n1cc([C@H]2C=C(C(=O)N3CCN(Cc4ccc5c(c4)OCO5)CC3)O[C@@H](OCc3ccc(CO)cc3)C2)c2ccccc21	28	39	11	56*	24	26
COc1ccc([C@H]2CC(=O)C=C(c3ccc(OC)nc3)C2)cc1	2	6	-13	x	x	x
CS(=O)(=O)Nc1ccc(C(=O)N2CC(=O)Nc3ccccc32)cc1	x	15	x	-1	2	1
CS(=O)(=O)N1CCc2cc(-c3csc(NC(=O)Cc4ccccc4)n3)ccc21	5	43	28	55*	5	7
CCOC(=O)C1CCN(C(=O)c2ccc3c(c2)NC(=O)/C(=C\c2ccc(C)cc2)S3)CC1	-1	15	4	33	69*	11
COc1ccc(NC(=O)N2CCCC(c3nc(-c4ccc(C(C)C)cc4)no3)C2)cc1 (configuration not stated)	16	-119	96*	10	3	5
COC(=O)c1ccc(N2CCC(c3cc(-c4ccc(OC)cc4)n[nH]3)CC2)c([N+](=O)[O-])c1	4	7	7	45	90*	u
Cc1ccc(Cl)cc1-n1ncc2c(NNC(=O)c3ccco3)ncnc21	-5	32	-2	-11	-3	0
Cc1cccc(-c2nc3ccccc3c(=O)n2NC(=O)/C=C/c2ccc([N+](=O)[O-])cc2)c1	1	9	5	26	0	117*
Cc1ccc(-c2nn(-c3ccccc3)cc2/C=C2\SC(=S)N(CC(=O)O)C2=O)cc1	10	11	55	2	55*	31
CC1(C)Oc2ccc3ccc(=O)oc3c2/C(=C/NNC(N)=S)C1=O	12	8	4	19	82*	x
COc1ccc(NC(=O)C2CCN(C(=O)[C@@H]3Cc4ccccc4CN3C(=O)OC(C)(C)C)CC2)cc1	-3	2	-7	0	2	6
Cc1ccc(C2=C(O)c3ccccc3C(=O)C2=O)cc1	x	20	-2	-13	42	27
CN(C)CCN(C(=O)c1ccc2c(c1)OCCO2)c1nc2cc3c(cc2s1)OCO3	-8	8	-5	32	2	3
COc1ccccc1/C=C/CN1CCC(Oc2cc(C(=O)NC3CC3)ccc2OC)CC1	2	22	3	23	2	-25
Cc1ccc(/C=C2/Sc3ccc(C(=O)N4CCN(c5ccccn5)CC4)cc3NC2=O)cc1	-7	12	12	10	67*	-3
COc1ccc(C(=O)NC(=S)NNC(=O)c2ccc(NC(C)=O)cc2)cc1Br	6	18	-16	-12	70*	4
Cc1csc(CNc2ncnc3ccc(-c4ccc5c(c4)OCCO5)cc23)c1	4	30	22	x	x	x
COc1ccc(-c2cc(-c3c(O)c(OC)c4occc4c3OC)[nH]n2)cc1	x	37	28	7	36	102*
CCN(CC)CCNc1c2c(c(C#N)c3nc4ccccc4n13)CCCC2	x	42	-13	63*	-1	24
COc1ccccc1Nc1nc(NCCO)c2ccccc2n1	x	-12	x	25	0	-3
Cc1ccc(N/C(SCc2ccccc2C)=C(/C#N)C(=O)NCc2ccco2)cc1C	1	40	22	60*	3	0
CN([C@@H](Cc1ccc(OS(=O)(=O)c2cccc3cnccc23)cc1)C(=O)N1CCN(c2ccccc2)CC1)S(=O)(=O)c1cccc2cnccc12	x	-3	19	57*	22	7
